Paper PMC10160980 (Proceedings of the National Academy of Sciences of the …, 2023)

What was measured:
MDA-MB-231 cells [1] = assay: Matrigel cultures, MDA-MB-231; type: cell-based, human; settings: 100 μM for 2 days, culture 7 days
MCF-10A cells [2] = assay: Matrigel cultures, MCF-10A; type: cell-based, human; settings: 100 μM
[3] = system: Akt activation in GIV-depleted cells (shGIV); assay: EGF-stimulated Akt activation in GIV-depleted cells; type: cell-based, human; settings: 100 μM
In short: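 GIV-depleted (shGIV) and control (shControl) cells were handled the same way: preincubation with test compound, EGF stimulation for 5 min, lysis, then immunoblotting for Akt activation.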

MDA-MB-231 cells [4] = type: cell-based, human
BT-549 cells = assay: Tumor cell migration, BT-549; type: cell-based, human; settings: 1-100 μM
In short: (§1)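 Chemotactic migration toward FBS was measured in a modified Boyden chamber across a range of test compound concentrations. IC50 was derived from the concentration–response data. Results are mean ± SEM (N ≥ 3).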

[5] = system: GIV-depleted (shGIV) HeLa cells; assay: Tumor cell migration, GIV-depleted HeLa; type: cell-based, human
In short: (§2)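 GIV-depleted (shGIV) and matched control (shControl) cells were run side by side in a modified Boyden-chamber assay of chemotactic migration toward FBS with test compound. Results are mean ± SEM (N ≥ 3).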

[6] = system: endogenous β-adrenergic receptors (cAMP via Gαs); assay: Luminescence-based cAMP; type: cell-based, human; settings: 100 μM; isoproterenol 100 nM; HEK293T
In short: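 HEK293T cells expressing the Glosensor luminescent cAMP sensor plus α2A-AR or GABA_BR were pretreated with test compound (100 μM) or DMSO. They were then stimulated with isoproterenol (100 nM), with or without prestimulation by brimonidine (1 μM) or GABA (100 μM). Luminescence was recorded. Mean ± SEM, N ≥ 3; ANOVA.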

MCF-10A cells [7] = assay: Cell viability assay, MCF-10A; type: cell-based, human; settings: 100 μM, 24 h
In short: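 Single-concentration viability screen at 100 μM in MCF-10A cells, run alongside MDA-MB-231 and MCF-7. Values are the mean of N = 3.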

[8] = system: Akt activation upon stimulation of the GPCR CXCR4 in MDA-MB-231 cells; assay: SDF-1α-stimulated Akt activation; type: cell-based, human; settings: SDF-1α 100 ng/mL, 10 min; IGGi-11me 100 μM; PTX 100 ng/mL
MDA-MB-231 cells [9] = assay: Growth of pretreated MDA-MB-231 cells on plastic dishes; type: cell-based, human; settings: cells treated overnight with 100 μM
[10] = Hydrolytic processing of IGGi-11me by cytosolic fraction of MDA-MB-231 cells; type: in vitro ADME, human; settings: 2 hours, 37 °C
GIV binding to Gαi3 = GIV binding to Gαi3 (Rattus norvegicus, UniProt P08753); assay: Fluorescence polarization
GIV binding to Gαi3, sequence (P08753 whole entry): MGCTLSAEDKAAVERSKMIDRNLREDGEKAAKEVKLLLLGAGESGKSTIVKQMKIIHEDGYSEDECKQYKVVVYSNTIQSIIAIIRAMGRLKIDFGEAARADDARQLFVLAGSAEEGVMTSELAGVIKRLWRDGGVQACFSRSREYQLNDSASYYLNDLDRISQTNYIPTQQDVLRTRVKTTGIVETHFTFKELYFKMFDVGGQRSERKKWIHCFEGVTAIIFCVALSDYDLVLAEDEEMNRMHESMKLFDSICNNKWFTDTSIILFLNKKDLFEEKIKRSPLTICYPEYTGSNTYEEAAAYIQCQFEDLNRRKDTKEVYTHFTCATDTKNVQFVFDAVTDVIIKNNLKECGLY

[11] = system: GIV-depleted (shGIV) MDA-MB-231 cells; assay: Tumor cell migration, GIV-depleted MDA-MB-231; type: cell-based, human; settings: 100 μM
In short: as §2

Stability in plasma = type: in vitro ADME; settings: preliminary results
MDA-MB-231 cells (CXCR4) = assay: SDF-1α mediated cell migration, MDA-MB-231; type: cell-based, human; settings: SDF-1α as chemoattractant; up to 100 μM
Hs578T cells = assay: Tumor cell migration, Hs578T; type: cell-based, human; settings: 1-100 μM
In short: as §1

MDA-MB-231 cells [12] = assay: Cell viability assay; type: cell-based, human; settings: up to 100 μM, 24 h
In short: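 Cell viability was measured after 24 h incubation with test compound at indicated concentrations. IC50 was derived from the concentration-response data. Mean ± SEM, N ≥ 3.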

[13] = system: Akt phosphorylation at S473 in MDA-MB-231 cells; assay: EGF-stimulated Akt activation; type: cell-based, human
In short: (§3)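 Cells were preincubated with a range of test compound concentrations, then stimulated with EGF for 5 min (1.6 nM for MDA-MB-231, 50 nM for HeLa). Cells were then lysed and Akt activation was read by immunoblotting.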

[14] = system: Akt phosphorylation at S473 in HeLa cells; assay: EGF-stimulated Akt activation; type: cell-based, human; settings: EGF 50 nM, 5 min
In short: as §3

GIV–Gαi3 binding = GIV–Gαi3 binding (Rattus norvegicus, UniProt P08753); settings: cell-free systems; cited from earlier work
GIV–Gαi3 binding, sequence (P08753 whole entry): as above

For `COC(=O)CCCN(C)S(=O)(=O)c1ccc2c(c1)Cc1cc(S(=O)(=O)N(C)CCCC(=O)OC)ccc1-2` [IGGi-11me], the “growth of MDA-MB-231 cells in Matrigel cultures” value (MDA-MB-231 cells [1]) was “overall reduction of cell growth”, the “growth of MCF-10A cells in Matrigel cultures” value (MCF-10A cells [2]) was “did not affect the growth of nontransformed MCF-10A breast cells in Matrigel cultures” and the “EGF-stimulated Akt activation in GIV-depleted cells” value [3] was “failed to further reduce Akt activation in GIV-depleted cells”. For the same compound, the “inhibition of MDA-MB-231 cell migration, dose dependence” value (MDA-MB-231 cells [4]; FBS as chemoattractant, 1-100 μM, preincubation) was “efficiently reduced their ability to migrate”, the “potency on migration of MDA-MB-231 relative to MCF-7” value (MDA-MB-231 cells [4]; GIV^High vs GIV^Low) was “approximately four times more potent” and the “inhibition of BT-549 cell migration” value (BT-549 cells) was “potency similar to that seen for MDA-MB-231 cells”. The “cell migration of GIV-depleted HeLa cells” value [5] was “inhibition of tumor cell migration is lost upon depletion of GIV”, the “cAMP response to isoproterenol in the absence of Gi-mediated regulation” value [6] was “had no effect” and the “viability of MCF-10A cells” value (MCF-10A cells [7]) was “did not affect the viability”. The “SDF-1α-stimulated Akt activation, MDA-MB-231” value [8] was “does not block Akt activation”, the “growth of pretreated MDA-MB-231 cells on plastic dishes” value (MDA-MB-231 cells [9]) was “had no effect” and the “conversion to IGGi-11 by cellular esterases” value [10] was “converted to IGGi-11 by esterases present in the cytosol of MDA-MB-231 cells”. For the same compound, the “potency as inhibitor of GIV–Gαi3 binding relative to IGGi-11, FP” value (GIV binding to Gαi3) was “lower potency compared to IGGi-11”, the “cell migration of GIV-depleted MDA-MB-231 cells” value [11] was “had no effect on MDA-MB-231 cell migration upon GIV depletion” and the stability in plasma (Stability in plasma) was “rapidly degraded in plasma”. For the same compound, the “MDA-MB-231 cell migration toward SDF-1α” value (MDA-MB-231 cells (CXCR4)) was “did not affect MDA-MB-231 cell migration”, the “inhibition of Hs578T cell migration” value (Hs578T cells) was “potency similar to that seen for MDA-MB-231 cells” and the “viability of MDA-MB-231 cells” value (MDA-MB-231 cells [12]) was “did not affect the viability”. The “EGF-stimulated phosphorylation of Akt at S473, MDA-MB-231” value ([13]; EGF 1.6 nM, 5 min, PTX 100 ng/mL) was “reduced, in a dose-dependent manner, the phosphorylation of Akt at S473”, the “total amount of GIV or Gαi” value ([13]; immunoblot) was “did not change the total amount of GIV or Gαi” and the “EGF-stimulated phosphorylation of Akt at S473, HeLa” value [14] was “reduced, in a dose-dependent manner, the phosphorylation of Akt at S473”.
In the case of `O=C(Nc1cccc(C(=O)Nc2ccc(S(=O)(=O)O)c3cc(S(=O)(=O)O)cc(S(=O)(=O)O)c23)c1)Nc1cccc(C(=O)Nc2ccc(S(=O)(=O)O)c3cc(S(=O)(=O)O)cc(S(=O)(=O)O)c23)c1` [NF023], the “disruption of the GIV–Gαi interaction” value (GIV–Gαi3 binding) is listed as “disrupts the GIV–Gαi interaction”.
